Data set [1] addresses BCL-XL (Homo sapiens, UniProt Q07817). The data set can be described thus: BCL-XL degradation by western blot densitometry in SUP-T1 cells. It is filed as cell-based. The conditions noted are these: read-out: DC50 (concentration that degraded 50% of BCL-XL protein), 24 hrs of DT2216, western blot densitometry. A general note: In western blotting, separated proteins are transferred to a membrane and probed.

Data set [2] relates to SUP-T1 T-ALL cells. The data set can be described thus: Cell cytotoxicity assay. It is filed as cell-based, Human. The method in brief: (§1)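 Human T-ALL lines grown in RPMI with 10% or 20% FBS at 37°C, 5% CO2. Plated 2×10^3–2×10^4 cells/well depending on doubling time, in quadruplicate. Test compound added from DMSO (≥1:1000 into medium) at varying concentrations; DMSO vehicle control. Exposure 48 h, then CCK-8 for 4 h at 37°C and A450 read. % survival derived; ≥3 independent experiments, mean ± SE.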

The conditions of data set [3]: intratumoral, T-ALL xenograft in immunodeficient mice ref 8; cited from earlier work.
Data set [4] has as its system BCL-2 or MCL-1. It is filed as cell-based, Human. The method in brief: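 T-ALL cells were lysed before and after test-compound exposure. Western blots of 10 µg lysate were probed for BCL-2 and MCL-1, with β-actin as loading control. Band intensities were measured by densitometry and normalized to β-actin. Each blot was done twice with distinct protein preparations.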

In data set [5] the test system is PEER T-ALL cells. The data set can be described thus: Cell cytotoxicity assay. The data set is classed as cell-based. Conditions: Homo sapiens, 48 h. The method in brief: as §1
In data set [6] the test system is T-ALL cell lines other than SUP-T1. The data set is described as follows: Cell cytotoxicity assay. It is filed as cell-based. Conditions: Homo sapiens, SUP-T1, 48 h. The method in brief:
as §1

Data on 1 molecule can be found in article PMC10405225 (Cancer chemotherapy and pharmacology, 2022).

By IC50 is commonly meant the concentration needed to halve the response being measured. Read a high IC50 as weaker potency in that assay.

Each structure is given as a SMILES string.

Sequence of BCL-XL (Q07817 whole entry): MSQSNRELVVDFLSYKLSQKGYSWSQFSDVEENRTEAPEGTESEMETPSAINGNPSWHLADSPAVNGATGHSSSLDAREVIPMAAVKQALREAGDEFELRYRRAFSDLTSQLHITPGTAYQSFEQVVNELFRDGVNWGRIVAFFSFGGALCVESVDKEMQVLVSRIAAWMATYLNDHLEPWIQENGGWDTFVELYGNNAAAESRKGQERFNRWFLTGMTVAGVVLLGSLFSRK

`Cc1ncsc1-c1ccc([C@H](C)NC(=O)[C@@H]2C[C@@H](O)CN2C(=O)[C@@H](NC(=O)CCCCCC(=O)N2CCN(CC[C@H](CSc3ccccc3)Nc3ccc(S(=O)(=O)NC(=O)c4ccc(N5CCN(CC6=C(c7ccc(Cl)cc7)CCC(C)(C)C6)CC5)cc4)cc3S(=O)(=O)C(F)(F)F)CC2)C(C)(C)C)cc1` [DT2216]: the DC50 in data set [1] stood at 0.131 µM. The IC50 in data set [2] (48 hrs) was 1.49 µM; in data set [2] (Homo sapiens, SUP-T1, 48 h), > 0.8 µM; in data set [5] it was 0.305 µM; in data set [6], < 0.8 µM. In data set [3], the “DT2216 level achieved within a T-ALL xenografted tumor in vivo” value is 800 nM. Further, in data set [4] (any of the 13 T-ALL cell lines), the “Induction of BCL-2 or MCL-1 expression by DT2216” value is “not induced”. Also, in data set [4] (resistant SUP-T1 cells), the “Change in BCL-2 or MCL-1 protein levels after exposure to DT2216” value was “no change”.
